Read-outs that look alike come from different tables or passages of the source.
What was measured:
[1] = Particle formation by dynamic light scattering; format: physicochemical; conditions: for DLS detected (concentration at which particles were detected) / DLS particle radius: dynamic light scattering; for DLS particle radius: at the concentration detected
Outline: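 Particle formation was measured by dynamic light scattering following an earlier published method, with each test compound in buffer both without and with 0.01% Triton X-100. Read-outs were scattering intensity and average particle radius. For selected compounds, critical aggregation concentration was found by tracking scattering intensity as concentration rose, using three independent experiments. Forming aggregator-type particles was a required criterion.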

[2] = biological target: monoamine oxygenase B (MAOB); conditions: read-out: Inhibition of MAOB; cited from earlier work
AmpC β-lactamase = AmpC β-lactamase (Escherichia coli, UniProt P00811); assay: AmpC β-lactamase inhibition with and without Triton X-100; format: biochemical; conditions: for IC50: 1% DMSO
Outline: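 AmpC β-lactamase activity was measured following an earlier published method, with final DMSO at 1% in all samples. Concentration-response curves were run with and without 0.01% Triton X-100. Where detergent fully reversed inhibition, only the highest inhibitor concentration was tested. Values are means of duplicate samples from two independent experiments. Detergent-sensitive inhibition with IC50 better than 100 µM was one criterion for classing a compound as an aggregator.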

[3] = biological target: cholesterol ester transferase protein (CETP); conditions: read-out: Inhibition of CETP; cited from earlier work
[4] = cited from earlier work; for Known aggregator status: previously reported
[5] = read-out: AmpC IC50 no Triton, no Triton X-100
[6] = read-out: AmpC IC50 plus Triton, plus 0.01% Triton X-100

Chain of AmpC β-lactamase (P00811 20-377): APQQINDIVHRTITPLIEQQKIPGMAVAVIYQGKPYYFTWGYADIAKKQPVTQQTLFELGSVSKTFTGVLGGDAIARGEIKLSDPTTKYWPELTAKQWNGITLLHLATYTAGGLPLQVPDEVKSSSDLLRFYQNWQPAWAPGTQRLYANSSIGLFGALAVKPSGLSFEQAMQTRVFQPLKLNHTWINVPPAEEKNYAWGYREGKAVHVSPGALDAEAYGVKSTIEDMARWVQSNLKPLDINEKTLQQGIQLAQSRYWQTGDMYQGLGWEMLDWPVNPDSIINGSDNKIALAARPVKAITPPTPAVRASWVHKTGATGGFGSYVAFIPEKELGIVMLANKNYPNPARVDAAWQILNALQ

For `COc1ccc2c(=O)cc(-c3ccc(C)cc3)oc2c1` [CHEMBL17052], the “Colloid formation by DLS” value ([1]; up to concentrations of at least 200 µM (Table 2)) is given as “does not form colloids” and the IC50 [2] is given as 11.3 µM.
In the case of `Nc1sc2c(c1C(=O)c1ccc(Cl)cc1)CCCC2` [CHEMBL57997], the IC50 (AmpC β-lactamase; [5]) is reported as 12.7 µM, the IC50 (AmpC β-lactamase; [6]) is reported as over 100 µM and the “DLS detected (concentration at which particles were detected)” value (“DLS detected” below) [1] is reported as 21 µM. For the same compound, the DLS particle radius [1] was 270 nm.
For `Cc1ccccc1OCC(=O)Nc1ccc(-c2nc3cc(Cl)ccc3o2)cc1` [CHEMBL261275], the IC50 [3] is listed as 21 µM, the “Effect of 0.01% Triton X-100 on β-lactamase inhibition” value (AmpC β-lactamase; addition of 0.01% Triton X-100) is listed as “fully abrogated” and the IC50 (AmpC β-lactamase; [5]) is listed as 7 µM. For the same compound, the IC50 (AmpC β-lactamase; [6]) was over 100 µM, the “DLS detected” value [1] was 4 µM and the DLS particle radius [1] was 2312 nm.
With `Cc1ccc(-c2noc(CN(C(=O)C(c3ccccc3)c3ccccc3)C(C)C)n2)cc1` [CHEMBL1304694] the IC50 (AmpC β-lactamase; [5]) was 8 µM, the IC50 (AmpC β-lactamase; [6]) was over 100 µM and the “DLS detected” value [1] was 20 µM. For the same compound, the DLS particle radius [1] was 456 nm.
In the case of `Cc1cc(NS(=O)(=O)c2ccc(NC(=O)COc3c(C)cc(Br)cc3C)cc2)no1` [CHEMBL1333273], the IC50 (AmpC β-lactamase; [5]) is reported as 146 µM, the IC50 (AmpC β-lactamase; [6]) is reported as over 400 µM and the “DLS detected” value [1] is reported as 100 µM. It also gave a DLS particle radius [1] of 49 nm.
For `CCOC(=O)c1c(-c2ccc(C)o2)csc1NC(=O)CSc1ncn[nH]1` [CHEMBL1347854], the IC50 (AmpC β-lactamase; [5]) was 29 µM, the IC50 (AmpC β-lactamase; [6]) was over 100 µM and the “DLS detected” value [1] was 10 µM. The DLS particle radius [1] was 115 nm.
In the case of `C=CCOC(=O)c1[nH]c2c(c1C)C(=O)CC(c1ccco1)C2` (stereo not shown) [CHEMBL1359872], the IC50 (AmpC β-lactamase; [5]) is reported as 10 µM, the IC50 (AmpC β-lactamase; [6]) is reported as over 100 µM and the “DLS detected” value [1] is reported as 10 µM. For the same compound, the DLS particle radius [1] was 405 nm.
For `COc1ccc(OC(C)C(=O)N(C)Cc2nc(-c3ccc(OC)cc3)no2)cc1` (stereo not shown) [CHEMBL1508601], the IC50 (AmpC β-lactamase; [5]) was 235 µM, the IC50 (AmpC β-lactamase; [6]) was over 400 µM and the “DLS detected” value [1] was 100 µM. It also gave a DLS particle radius [1] of 62 nm.
For `CN(CCC#N)C(=O)c1cc2c(s1)-c1ccccc1SC2` [CHEMBL1565380], the IC50 (AmpC β-lactamase; [5]) was 184 µM, the IC50 (AmpC β-lactamase; [6]) was over 400 µM and the “DLS detected” value [1] was 100 µM. For the same compound, the DLS particle radius [1] was 71 nm.
In the case of `CC(=O)c1c(O)c(C)c(O)c(Cc2c(O)c3c(c(C(=O)/C=C/c4ccccc4)c2O)OC(C)(C)C=C3)c1O` [Rottlerin], the Known aggregator status [4] is listed as “known aggregator at micromolar concentrations”.
For `C[C@]12CC[C@@H]3c4ccc(O)cc4C[C@@H](CCCCCCCCC[S+]([O-])CCCC(F)(F)C(F)(F)F)[C@H]3[C@@H]1CC[C@@H]2O` (stereo partly shown) [fulvestrant], the Known aggregator status [4] is listed as “strong aggregators”.
In the case of `CNC(=O)c1cc(Oc2ccc(NC(=O)Nc3ccc(Cl)c(C(F)(F)F)c3)cc2)ccn1` [sorafenib], the “CAC (critical aggregation concentration)” value ([4]; in biochemical buffer and in cell culture) is listed as 3.5 µM and the Known aggregator status [4] is listed as “strong aggregators”.
